Assay results: ChEMBL document CHEMBL4007505 (J Med Chem, 2017)
The source made the active and inactive calls. The calls are words filed in the database; no cut-off is given here.

What was measured:
[1] = biological target: T1, Sodium-dependent dopamine transporter (Homo sapiens, UniProt Q01959); test: Enhancing of [3H]WIN35,428 binding to recombinant human DAT expressed in HEK293 cell membranes at 10 uM pre-incubated for 10 mins before radioligand addition and measured 90 mins after radioligand addition by micro beta scintillation counting analysis relative to control
[2] = biological target: T1, Sodium-dependent dopamine transporter; test: Inhibition of [3H]WIN35,428 binding to recombinant human DAT expressed in HEK293 cell membranes at 10 uM pre-incubated for 10 mins before radioligand addition and measured 90 mins after radioligand addition by micro beta scintillation counting analysis relative to control
Adenosine receptor A3 = biological target: T2, Adenosine receptor A3 (Homo sapiens, UniProt P0DMS8); test: Displacement of [125I]N6-(4-amino-3-iodobenzyl)adenosine-5'-N-methyluronamide from human A3AR expressed in HEK293T cells pre-incubated for 10 mins before radioligand addition and measured 90 mins after radioligand addition by micro beta scintillation counting analysis relative to control; type: cell-based, HEK-293T
T2 sequence (P0DMS8 whole entry): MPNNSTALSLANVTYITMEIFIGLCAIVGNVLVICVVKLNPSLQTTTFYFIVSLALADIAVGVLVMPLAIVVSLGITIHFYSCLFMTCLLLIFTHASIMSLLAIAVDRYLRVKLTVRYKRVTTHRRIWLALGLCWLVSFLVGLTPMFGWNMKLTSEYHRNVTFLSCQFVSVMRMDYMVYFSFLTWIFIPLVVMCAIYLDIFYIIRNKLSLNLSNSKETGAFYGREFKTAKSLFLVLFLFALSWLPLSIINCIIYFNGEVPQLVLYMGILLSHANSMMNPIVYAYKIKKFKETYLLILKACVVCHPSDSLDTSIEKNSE

[3] = biological target: T3, Adenosine receptor A3 (Mus musculus) (UniProt Q61618); test: Displacement of [125I]N6-(4-amino-3-iodobenzyl)adenosine-5'-N-methyluronamide from mouse A3AR expressed in HEK293T cells at 10 uM pre-incubated for 10 mins before radioligand addition and measured 90 mins after radioligand addition by micro beta scintillation counting analysis relative to control; type: cell-based
T3 sequence (whole entry): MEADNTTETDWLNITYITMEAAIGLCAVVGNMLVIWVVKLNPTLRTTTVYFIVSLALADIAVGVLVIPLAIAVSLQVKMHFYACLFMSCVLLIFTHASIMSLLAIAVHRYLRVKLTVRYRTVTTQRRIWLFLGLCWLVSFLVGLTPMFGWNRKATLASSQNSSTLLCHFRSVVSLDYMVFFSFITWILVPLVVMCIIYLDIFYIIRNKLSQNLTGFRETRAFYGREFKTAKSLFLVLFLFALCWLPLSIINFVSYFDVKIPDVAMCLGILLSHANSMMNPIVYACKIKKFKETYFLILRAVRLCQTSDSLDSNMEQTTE

[4] = biological target: T1, Sodium-dependent dopamine transporter; test: Enhancing of [125I]RTI-55 binding to recombinant human DAT expressed in HEK293 cell membranes preincubated for 10 mins followed by radioligand addition measured after 90 mins by micro beta scintillation counting analysis; parameters: concentration or dose not given beside the values; conditions: for EC50: read-out: EC50
Procedure, shortened: (§1)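 Membranes of HEK-293 cells stably expressing hDAT, hNET or hSERT. […] Compound preincubated 10 min at room temperature, then [125I]23 (40-80 pM final) or [3H]26 (1-3 nM for DAT and NET, 10-13 nM for SERT) added. Incubated 90 min at room temperature in the dark, then filtered. EC50 or Ki; mean ± SEM.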

[5] = biological target: T1, Sodium-dependent dopamine transporter; test: Enhancing of [3H]mazindol binding to recombinant human DAT expressed in HEK293 cell membranes preincubated for 10 mins followed by radioligand addition measured after 90 mins by micro beta scintillation counting analysis; parameters: concentration or dose not given beside the values; conditions: for EC50: read-out: EC50; procedure, shortened: as §1
[6] = biological target: T4, Sodium-dependent noradrenaline transporter (Homo sapiens, UniProt P23975); test: Enhancing of [125I]RTI-55 binding to recombinant human NET expressed in HEK293 cell membranes preincubated for 10 mins followed by radioligand addition measured after 90 mins by micro beta scintillation counting analysis; parameters: concentration or dose not given beside the values; conditions: for EC50: read-out: EC50
[7] = biological target: T1, Sodium-dependent dopamine transporter; test: Inhibition of recombinant human DAT expressed in HEK293 cell […] as reduction in [3H]-DA uptake incubated for 22 mins by micro beta scintillation counting analysis
[8] = biological target: T4, Sodium-dependent noradrenaline transporter; test: Enhancing of [3H]mazindol binding to recombinant human NET expressed in HEK293 cell membranes preincubated for 10 mins followed by radioligand addition measured after 90 mins by micro beta scintillation counting analysis
[9] = biological target: T4, Sodium-dependent noradrenaline transporter; test: Inhibition of recombinant human NET expressed in HEK293 […] assessed as reduction in [3H]-norepinephrine uptake incubated for 22 mins by micro beta scintillation counting analysis
[10] = biological target: T5, Sodium-dependent serotonin transporter (Homo sapiens, UniProt P31645); test: Enhancing of [125I]RTI-55 binding to recombinant human SERT expressed in HEK293 cell membranes preincubated for 10 mins followed by radioligand addition measured after 90 mins by micro beta scintillation counting analysis; conditions: for EC50: read-out: EC50
[11] = biological target: Sodium-dependent dopamine transporter (Mus musculus) (UniProt Q61327); test: (§2) Enhancing of [125I]RTI-55 binding to mouse DAT expressed in HEK293 cells preincubated for 10 mins followed by radioligand addition measured after 90 mins by micro beta scintillation counting analysis; type: cell-based
Procedure, shortened: (§3)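 Membranes preincubated 10 min at room temperature with compound in Krebs-HEPES buffer pH 7.4, then [125I]23 at fixed 45-50 pM for 90 min in the dark, filtered. […] EC50 and % control binding; mean ± SEM.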

[12] = biological target: T6, Sodium-dependent dopamine transporter (Mus musculus, UniProt Q61327); test: as §2; type: cell-based; procedure, shortened: as §3
[13] = biological target: T6, Sodium-dependent dopamine transporter; test: Inhibition of mouse DAT expressed in HEK293 cells assessed as reduction in [3H]-DA uptake; type: cell-based
[14] = biological target: Adenosine receptor A3 (Homo sapiens) (UniProt P0DMS8); test: Agonist activity at human A3AR assessed as inhibition of cAMP formation at 10 uM relative to adenosine-5'-Nethyluronamide
[15] = biological target: T5, Sodium-dependent serotonin transporter; test: Enhancing of [3H]mazindol binding to recombinant human SERT expressed in HEK293 cell membranes preincubated for 10 mins followed by radioligand addition measured after 90 mins by micro beta scintillation counting analysis
[16] = biological target: T7, 5-hydroxytryptamine receptor 2C (Homo sapiens, UniProt P28335); test: Displacement of [3H]Mesulergine from human 5-HT2C receptor
T7 sequence (P28335 whole entry): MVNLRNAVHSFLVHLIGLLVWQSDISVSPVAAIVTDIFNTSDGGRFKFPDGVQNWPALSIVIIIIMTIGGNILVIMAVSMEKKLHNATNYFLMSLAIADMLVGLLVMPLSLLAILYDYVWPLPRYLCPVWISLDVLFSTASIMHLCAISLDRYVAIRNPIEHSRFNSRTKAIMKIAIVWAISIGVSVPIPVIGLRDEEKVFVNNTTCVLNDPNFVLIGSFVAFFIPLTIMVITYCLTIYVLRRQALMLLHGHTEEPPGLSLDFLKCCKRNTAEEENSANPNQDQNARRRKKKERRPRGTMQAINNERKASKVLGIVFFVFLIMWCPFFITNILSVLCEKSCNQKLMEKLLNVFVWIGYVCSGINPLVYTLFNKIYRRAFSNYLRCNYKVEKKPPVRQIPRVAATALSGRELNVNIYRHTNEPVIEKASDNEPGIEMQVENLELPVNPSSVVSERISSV

[17] = biological target: T5, Sodium-dependent serotonin transporter; test: Inhibition of recombinant human SERT expressed in HEK293 cell […] as reduction in [3H]5-HT uptake incubated for 22 mins by micro beta scintillation counting analysis
Target sequence in this assay (P31645 whole entry): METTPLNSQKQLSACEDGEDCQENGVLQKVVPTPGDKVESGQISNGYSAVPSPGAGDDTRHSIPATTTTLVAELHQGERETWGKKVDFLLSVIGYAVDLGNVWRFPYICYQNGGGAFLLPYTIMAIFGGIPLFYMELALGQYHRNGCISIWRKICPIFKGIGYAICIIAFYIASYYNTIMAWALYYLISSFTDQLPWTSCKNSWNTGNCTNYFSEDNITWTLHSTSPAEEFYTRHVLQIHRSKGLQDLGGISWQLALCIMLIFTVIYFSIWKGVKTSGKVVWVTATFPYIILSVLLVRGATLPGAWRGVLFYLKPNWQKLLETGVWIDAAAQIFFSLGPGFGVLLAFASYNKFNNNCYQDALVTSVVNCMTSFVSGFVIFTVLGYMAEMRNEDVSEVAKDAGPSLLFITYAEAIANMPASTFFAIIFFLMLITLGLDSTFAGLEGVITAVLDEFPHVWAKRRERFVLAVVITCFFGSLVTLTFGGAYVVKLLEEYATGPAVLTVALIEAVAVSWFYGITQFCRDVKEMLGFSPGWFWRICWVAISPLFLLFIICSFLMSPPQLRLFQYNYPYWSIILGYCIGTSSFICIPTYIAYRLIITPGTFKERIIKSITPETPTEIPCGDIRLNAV

[18] = biological target: T1, Sodium-dependent dopamine transporter; test: Enhancing of [3H]WIN35,428 binding to recombinant human DAT expressed in HEK293 cell membranes pre-incubated for 10 mins before radioligand addition and measured 90 mins after radioligand addition by micro beta scintillation counting analysis relative to control

T4 sequence (P23975 whole entry): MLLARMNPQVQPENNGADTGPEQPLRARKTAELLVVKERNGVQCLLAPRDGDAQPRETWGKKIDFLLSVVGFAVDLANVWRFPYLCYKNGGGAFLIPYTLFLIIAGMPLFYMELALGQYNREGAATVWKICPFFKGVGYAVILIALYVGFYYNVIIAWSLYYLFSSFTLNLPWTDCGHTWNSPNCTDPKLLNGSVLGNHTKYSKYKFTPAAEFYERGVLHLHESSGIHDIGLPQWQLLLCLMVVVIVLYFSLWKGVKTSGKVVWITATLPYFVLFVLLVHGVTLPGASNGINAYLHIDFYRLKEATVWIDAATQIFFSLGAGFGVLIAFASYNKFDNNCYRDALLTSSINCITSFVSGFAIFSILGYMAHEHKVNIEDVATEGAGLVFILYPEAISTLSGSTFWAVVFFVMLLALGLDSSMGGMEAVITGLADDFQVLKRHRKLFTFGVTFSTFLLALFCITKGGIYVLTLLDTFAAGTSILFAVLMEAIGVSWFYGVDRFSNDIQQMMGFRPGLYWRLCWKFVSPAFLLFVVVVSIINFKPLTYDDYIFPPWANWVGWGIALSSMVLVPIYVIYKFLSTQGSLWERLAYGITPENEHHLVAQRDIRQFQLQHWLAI
Chain of Sodium-dependent dopamine transporter (Mus musculus) (Q61327 whole entry): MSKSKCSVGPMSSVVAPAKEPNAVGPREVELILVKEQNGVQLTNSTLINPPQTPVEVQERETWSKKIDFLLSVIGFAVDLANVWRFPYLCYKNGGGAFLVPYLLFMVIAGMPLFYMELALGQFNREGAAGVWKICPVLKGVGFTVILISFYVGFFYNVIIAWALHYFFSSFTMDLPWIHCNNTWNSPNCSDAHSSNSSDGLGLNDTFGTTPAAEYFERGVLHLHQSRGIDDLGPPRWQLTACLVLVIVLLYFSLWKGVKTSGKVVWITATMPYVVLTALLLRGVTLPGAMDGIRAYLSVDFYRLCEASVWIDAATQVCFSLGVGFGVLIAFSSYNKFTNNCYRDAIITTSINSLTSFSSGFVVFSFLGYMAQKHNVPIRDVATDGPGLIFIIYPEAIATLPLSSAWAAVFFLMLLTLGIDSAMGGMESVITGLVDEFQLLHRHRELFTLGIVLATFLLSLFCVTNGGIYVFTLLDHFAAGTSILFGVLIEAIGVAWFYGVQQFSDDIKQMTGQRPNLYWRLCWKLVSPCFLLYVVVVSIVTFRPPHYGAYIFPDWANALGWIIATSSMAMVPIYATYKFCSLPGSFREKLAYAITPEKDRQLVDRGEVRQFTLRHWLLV
T6 sequence (Q61327 whole entry): as above
T1 sequence (Q01959 whole entry): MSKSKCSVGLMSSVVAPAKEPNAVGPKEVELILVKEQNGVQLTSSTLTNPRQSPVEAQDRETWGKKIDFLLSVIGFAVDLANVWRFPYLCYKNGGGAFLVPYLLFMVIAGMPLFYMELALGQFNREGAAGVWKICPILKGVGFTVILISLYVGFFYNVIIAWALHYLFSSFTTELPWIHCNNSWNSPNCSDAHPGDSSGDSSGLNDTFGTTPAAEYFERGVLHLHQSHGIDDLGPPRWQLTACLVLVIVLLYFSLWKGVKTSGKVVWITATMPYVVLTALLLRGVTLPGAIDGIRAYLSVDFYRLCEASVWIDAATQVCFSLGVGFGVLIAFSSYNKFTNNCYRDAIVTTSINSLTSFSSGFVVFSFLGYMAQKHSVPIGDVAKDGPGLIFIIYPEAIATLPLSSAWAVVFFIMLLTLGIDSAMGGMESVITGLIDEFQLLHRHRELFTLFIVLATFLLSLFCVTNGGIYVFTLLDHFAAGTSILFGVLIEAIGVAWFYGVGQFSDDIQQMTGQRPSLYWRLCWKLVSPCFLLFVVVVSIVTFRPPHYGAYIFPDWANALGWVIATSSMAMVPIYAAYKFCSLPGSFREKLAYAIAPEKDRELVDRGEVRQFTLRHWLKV

**Q.** What does the source list for `CNc1nc(C#Cc2ccc(Cl)s2)nc2c1ncn2[C@H]1[C@H](O)[C@H](O)[C@]2(C(=O)OC)C[C@H]12`?
**A.** Activity [1]: 352%; inhibition [2]: inactive; Ki (Adenosine receptor A3): 5.38 nM; inhibition [3]: 36%; Activity [4]: 458%; EC50 [4]: 35 nM; Activity [5]: 540%; EC50 [5]: 124 nM; Activity [6]: 375%; EC50 [6]: 310 nM; IC50 [7]: 127 nM; Activity [8]: inactive; IC50 [9]: 3380 nM; Activity [10]: inactive; Emax [11]: 1440%; EC50 [12]: 810 nM; IC50 [13]: 940 nM; Efficacy [14]: 11.6%

**Q.** What does the source list for `CNc1nc(C#Cc2ccc(Br)s2)nc2c1ncn2[C@H]1[C@H](O)[C@H](O)[C@]2(C(=O)OC)C[C@H]12`?
**A.** Activity [1]: 370%; inhibition [2]: inactive; Ki (Adenosine receptor A3): 8.56 nM; inhibition [3]: 57%; Activity [4]: 374%; EC50 [4]: 53.5 nM; Activity [5]: 520%; EC50 [5]: 308 nM; Activity [6]: 293%; EC50 [6]: 400 nM; IC50 [7]: 246 nM; Activity [8]: inactive; IC50 [9]: 3560 nM; Activity [10]: inactive; EC50 [10]: > 10000 nM; EC50 [15]: > 10000 nM; Ki [16]: 258 nM

**Q.** For `CNC(=O)[C@@]12C[C@@H]1[C@@H](n1cnc3c(NC)nc(C#Cc4ccc(Cl)s4)nc31)[C@H](O)[C@@H]2O`, which Activity [4] is on record?
**A.** 550%

**Q.** And the EC50 [4]?
**A.** 35.1 nM

**Q.** What about the Activity [5] of the same compound?
**A.** 403%

**Q.** What about the EC50 [5] of the same compound?
**A.** 131 nM

**Q.** And the Activity [6]?
**A.** 386%

**Q.** And the EC50 [6]?
**A.** 1180 nM

**Q.** And the IC50 [7]?
**A.** 253 nM

**Q.** What about the Activity [8] of the same compound?
**A.** inactive

**Q.** And the IC50 [9]?
**A.** > 10000 nM

**Q.** What about the Activity [10] of the same compound?
**A.** inactive

**Q.** What about the EC50 [10] of the same compound?
**A.** > 10000 nM

**Q.** And the Activity [15]?
**A.** inactive

**Q.** And the EC50 [15]?
**A.** > 10000 nM

**Q.** What about the IC50 [17] of the same compound?
**A.** > 10000 nM

**Q.** And the Emax [11]?
**A.** 1150%

**Q.** What about the EC50 [12] of the same compound?
**A.** 2230 nM

**Q.** What about the IC50 [13] of the same compound?
**A.** 2290 nM

**Q.** Which results are given for `CNC(=O)[C@@]12C[C@@H]1[C@@H](n1cnc3c(NC)nc(C#Cc4ccc(Br)s4)nc31)[C@H](O)[C@@H]2O`?
**A.** Activity [4]: 217%; EC50 [4]: 9.1 nM; Activity [5]: 369%; EC50 [5]: 870 nM; Activity [6]: 285%; EC50 [6]: 670 nM; IC50 [7]: 229 nM; Activity [8]: inactive; IC50 [9]: 6110 nM; Activity [10]: inactive; EC50 [10]: > 10000 nM; Activity [15]: inactive; EC50 [15]: > 10000 nM; IC50 [17]: > 10000 nM; Emax [11]: 810%; EC50 [12]: 1100 nM; IC50 [13]: 3260 nM

**Q.** Which Activity [4] does the source give for `CNC(=O)[C@@]12C[C@@H]1[C@@H](n1cnc3c(NC)nc(C#Cc4ccc(F)c(F)c4)nc31)[C@H](O)[C@@H]2O` here?
**A.** 690%

**Q.** And the EC50 [4]?
**A.** 70 nM

**Q.** And the Activity [5]?
**A.** 438%

**Q.** And the EC50 [5]?
**A.** 128 nM

**Q.** And the Activity [6]?
**A.** 371%

**Q.** And the IC50 [7]?
**A.** 92 nM

**Q.** And the Activity [8]?
**A.** inactive

**Q.** And the Activity [10]?
**A.** inactive

**Q.** And the EC50 [10]?
**A.** > 10000 nM

**Q.** And the Activity [15]?
**A.** inactive

**Q.** What about the EC50 [15] of the same compound?
**A.** > 10000 nM

**Q.** What about the IC50 [17] of the same compound?
**A.** > 10000 nM

**Q.** With `CNc1nc(C#Cc2ccc(Cl)s2)nc2c1ncn2[C@H]1[C@H](O)[C@H](O)[C@]2(C(=O)OC(C)C)C[C@H]12` as the compound, how does the Activity [1] read?
**A.** inactive

**Q.** What about the inhibition [2] of the same compound?
**A.** 36%

**Q.** What about the Ki (Adenosine receptor A3) of the same compound?
**A.** 42.9 nM

**Q.** What about the inhibition [3] of the same compound?
**A.** 30%

**Q.** What about the Ki [16] of the same compound?
**A.** 430 nM

**Q.** And the EC50 [18]?
**A.** > 1000 nM

**Q.** What does the source list for `CNC(=O)[C@@]12C[C@@H]1[C@@H](n1cnc3c(NC)nc(C#Cc4ccc(Cl)s4)cc31)[C@H](O)[C@@H]2O`?
**A.** Activity [1]: 334%; inhibition [2]: inactive; inhibition [3]: 38%; Activity [4]: 437%; EC50 [4]: 239 nM; Activity [5]: 405%; EC50 [5]: 550 nM; Activity [6]: 318%; EC50 [6]: 740 nM; IC50 [7]: 163 nM; Activity [8]: inactive; IC50 [9]: 5060 nM; Activity [10]: inactive; Emax [11]: 1000%; EC50 [12]: 2760 nM; IC50 [13]: 4300 nM; Efficacy [14]: 116%
